This is an account of results in ChEMBL document CHEMBL1149415, “Discovery and structure-activity relationship of antagonists of B-cell lymphoma 2 family proteins with chemopotentiation activity in vitro and in vivo” (J Med Chem, 2006).

The target of test [1] is Apoptosis regulator Bcl-2 (Homo sapiens, UniProt P10415). Nature of the test: Binding affinity to Bcl2 by fluorescence polarization assay. (Polarisation of emitted light reports the rotation of a fluorescent probe.)
In test [2] the target is T1, Bcl-2-like protein 1 (Homo sapiens, UniProt Q07817). Nature of the test: Binding affinity to Bcl-XL by fluorescence polarization assay.
Target sequence in this assay (Q07817 whole entry): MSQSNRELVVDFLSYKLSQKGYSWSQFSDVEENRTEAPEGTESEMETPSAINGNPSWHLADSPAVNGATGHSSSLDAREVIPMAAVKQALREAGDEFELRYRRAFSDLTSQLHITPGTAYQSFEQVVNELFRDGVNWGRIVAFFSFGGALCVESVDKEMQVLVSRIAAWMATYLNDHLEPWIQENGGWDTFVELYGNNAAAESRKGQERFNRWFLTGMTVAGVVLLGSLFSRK
In test [3] the target is T1, Bcl-2-like protein 1. Nature of the test: Binding affinity to Bcl-XL in 1% human serum by fluorescence polarization assay.
Target sequence in this assay (Q07817 whole entry): as above
For test [4], the target named is T1, Bcl-2-like protein 1. Nature of the test: Binding affinity to Bcl-XL in 10% human serum by fluorescence polarization assay. Summed up:
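Competitive fluorescence polarization: serial compound dilutions compete with 30 nM f-Bad peptide (FITC-labelled) for 60 nM Bcl-XL. Human serum at 10% added to the assay buffer. Duplicate values per determination; Ki calculated.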
Target sequence in this assay (Q07817 whole entry): as above

Test [5] addresses T1, Bcl-2-like protein 1. Nature of the test: Activity towards mouse FL5.12 cell line transfected with Bcl-XL in presence of 3% fetal bovine serum. The class given is functional. Summed up: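 Bcl-XL-transfected murine FL5.12 (IL-3 dependent) grown in RPMI with 10% FBS and WEHI-3B conditioned medium as the IL-3 source. Switched to IL-3-depleted, FBS-free medium for 2 days. Then placed in gelatin assay medium (3.4 mg/mL bovine gelatin) or 3% FBS assay medium. Serial compound dilutions added for 24 h. Viability read by MTS or CellTiter-Glo; duplicate values per determination; EC50.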
Target sequence in this assay (Q07817 whole entry): as above

The target in test [6] is T1, Bcl-2-like protein 1. Conditions: 10 uM.
Target sequence in this assay (Q07817 whole entry): as above
The target in test [7] is T1, Bcl-2-like protein 1. Nature of the test: Inhibitory activity against Bcl-XL in presence of alpha-1 acid glycoprotein from 1% human serum. Summed up: (§1)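 Competitive fluorescence polarization assay: serial compound dilutions compete with 30 nM f-Bad peptide (FITC-labelled) for binding to 60 nM Bcl-XL. Human serum (1%) or individual serum proteins are added to the assay buffer. Protein levels: HSA 0.42 mg/mL, HSA-III 0.146 mg/mL, α1-acid glycoprotein 0.0095 mg/mL. IC50 is calculated from duplicate values per determination.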
Target sequence in this assay (Q07817 whole entry): as above

Test [8] has as its target T1, Bcl-2-like protein 1. Nature of the test: Inhibitory activity against Bcl-XL in presence of 1% human serum. Put shortly:
as §1

Test [9] deals with T1, Bcl-2-like protein 1. Nature of the test: Inhibitory activity against Bcl-XL in presence of HSA from 1% human serum. Put shortly:
as §1

Test [10] concerns the target T1, Bcl-2-like protein 1. The test is described as follows: Inhibitory activity against Bcl-XL in presence of HSA3 from 1% human serum.
Target sequence in this assay (Q07817 whole entry, looked up): as the sequence (Q07817 whole entry) above
The target in the next test is Albumin (Homo sapiens, UniProt P02768). Nature of the test: Binding affinity for human serum albumin domain III.

A value given as a limit tells only on which side of the number the result lay.

Apoptosis regulator Bcl-2, sequence (P10415 whole entry): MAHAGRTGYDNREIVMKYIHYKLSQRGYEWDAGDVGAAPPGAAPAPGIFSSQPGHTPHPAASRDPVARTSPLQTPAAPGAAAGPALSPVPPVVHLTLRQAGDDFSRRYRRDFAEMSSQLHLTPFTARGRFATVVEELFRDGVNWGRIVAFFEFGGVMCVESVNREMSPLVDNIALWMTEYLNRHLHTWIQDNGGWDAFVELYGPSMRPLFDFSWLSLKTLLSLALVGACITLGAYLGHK
Albumin, sequence (P02768 whole entry, the tested form may be a part): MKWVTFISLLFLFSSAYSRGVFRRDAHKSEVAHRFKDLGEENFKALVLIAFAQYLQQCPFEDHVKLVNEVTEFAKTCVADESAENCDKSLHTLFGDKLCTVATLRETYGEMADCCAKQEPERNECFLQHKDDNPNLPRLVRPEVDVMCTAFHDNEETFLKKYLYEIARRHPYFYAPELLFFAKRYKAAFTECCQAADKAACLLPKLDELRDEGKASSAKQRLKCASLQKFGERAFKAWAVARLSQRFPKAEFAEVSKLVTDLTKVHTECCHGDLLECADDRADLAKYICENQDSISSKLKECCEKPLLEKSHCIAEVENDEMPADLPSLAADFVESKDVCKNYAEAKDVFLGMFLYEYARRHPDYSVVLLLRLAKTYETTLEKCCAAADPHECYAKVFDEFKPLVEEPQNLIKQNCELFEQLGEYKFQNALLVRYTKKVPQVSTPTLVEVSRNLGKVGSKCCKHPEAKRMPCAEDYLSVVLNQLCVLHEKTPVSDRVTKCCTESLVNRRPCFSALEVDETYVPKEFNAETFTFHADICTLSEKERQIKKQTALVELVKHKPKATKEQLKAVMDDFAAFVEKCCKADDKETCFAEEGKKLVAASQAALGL

Consider `COc1cc(C(=O)N(C)C)ccc1-c1ccc(C(=O)NS(=O)(=O)c2ccc(NCCSc3ccccc3)c([N+](=O)[O-])c2)cc1`, for which the values for the inhibition constant (Ki) (in test [1]; at Bcl-2-like protein 1 [2]; at Bcl-2-like protein 1 [3]) were 1980 nM, 471 nM and more than 10000 nM, respectively.
Take `COc1cc(CCCN2CCOCC2)ccc1-c1ccc(C(=O)NS(=O)(=O)c2ccc(NCCSc3ccccc3)c([N+](=O)[O-])c2)cc1`: the inhibition constant Ki in test [1] was found to be 402 nM; at Bcl-2-like protein 1 [2], 10.4 nM; on Bcl-2-like protein 1 [4], 4300 nM; at Bcl-2-like protein 1 [3] it was 580 nM.
On to `CC1(C)CCN(c2ccc(C(=O)NS(=O)(=O)c3ccc(N[C@H](CCN4CCOCC4)CSc4ccccc4)c([N+](=O)[O-])c3)cc2)CC1`, for which the inhibition constant (Ki) in test [1] is 55 nM; on Bcl-2-like protein 1 [2], 1.1 nM; at Bcl-2-like protein 1 [3] it was more than 10000 nM. The EC50 on Bcl-2-like protein 1 [5] amounted to 7000 nM.
In the same order, the values of `COc1cc(CCCN2CCOCC2)ccc1-c1ccc(C(=O)NS(=O)(=O)c2ccc(N[C@@H](CCN(C)C)CSc3ccccc3)c([N+](=O)[O-])c2)cc1` are 2160 nM, 250 nM, 1140 nM and 59200 nM.
In the same order, the values of `CN(C)C(=O)C[C@H](CSc1ccccc1)Nc1ccc(S(=O)(=O)NC(=O)c2ccc(N3CCC(C)(C)CC3)cc2)cc1[N+](=O)[O-]` are 75 nM, 3.1 nM, 1790 nM and 15000 nM.
Regarding `CC1(C)CCN(c2ccc(C(=O)NS(=O)(=O)c3ccc(NCCSc4ccccc4)c([N+](=O)[O-])c3)cc2)CC1`, the Ki in test [1] was 192 nM; on Bcl-2-like protein 1 [2] it was 19 nM; at Bcl-2-like protein 1 [3], 652 nM.
Consider `COc1cc(CCCN2CCOCC2)ccc1-c1ccc(C(=O)NS(=O)(=O)c2ccc(N[C@H](CCCCN)CSc3ccccc3)c([N+](=O)[O-])c2)cc1`, for which the Ki came out at 70 nM in test [1], 0.8 nM on Bcl-2-like protein 1 [2] and 29.6 nM on Bcl-2-like protein 1 [3]. The EC50 at Bcl-2-like protein 1 [5] was determined as 9000 nM.
In the same order, the values of `CC1(C)CCN(c2ccc(C(=O)NS(=O)(=O)c3ccc(N[C@@H](CCN4CCOCC4)CSc4ccccc4)c([N+](=O)[O-])c3)cc2)CC1` are 732 nM, 75 nM, 6050 nM and 9310 nM.
Regarding `COc1cc(CCN(C)C)ccc1-c1ccc(C(=O)NS(=O)(=O)c2ccc(NCCSc3ccccc3)c([N+](=O)[O-])c2)cc1`, the inhibition constant (Ki) amounted to 3260 nM in test [1], 665 nM at Bcl-2-like protein 1 [2] and 998 nM on Bcl-2-like protein 1 [3].
Turning to `CC(=O)N1CCN(c2ccc(C(=O)NS(=O)(=O)c3ccc(NCCSc4ccccc4)c([N+](=O)[O-])c3)cc2)CC1`, the Ki is more than 10000 nM in test [1], 894 nM on Bcl-2-like protein 1 [2] and 2970 nM on Bcl-2-like protein 1 [3].
With `O=C(NS(=O)(=O)c1ccc(NCCSc2ccccc2)c([N+](=O)[O-])c1)c1ccc(-c2ccc(F)cc2)cc1`, on Bcl-2-like protein 1 [6], the inhibition was found to be 1%. In addition, the Ki in [1] came to 433 nM; at Bcl-2-like protein 1 [2] it was 36 nM; on Bcl-2-like protein 1 [3], 2500 nM. The IC50 is 122 nM on Bcl-2-like protein 1 [7], more than 10000 nM at Bcl-2-like protein 1 [8], more than 10000 nM at Bcl-2-like protein 1 [9] and 6300 nM at Bcl-2-like protein 1 [10].
As for `O=C(NS(=O)(=O)c1ccc(NCCSc2ccccc2)c([N+](=O)[O-])c1)c1ccc(N2CCNCC2)cc1`, the inhibitory constant (Ki) at Bcl-2-like protein 1 [2] was 2520 nM; on Bcl-2-like protein 1 [3], more than 10000 nM.
In the case of `O=C(NS(=O)(=O)c1ccc(NCCSc2ccccc2)c([N+](=O)[O-])c1)c1ccc(N2CCOCC2)cc1`, the Ki in test [1] is more than 10000 nM; at Bcl-2-like protein 1 [2], 1080 nM; at Bcl-2-like protein 1 [3], more than 10000 nM.
On to `COc1cc(CC(=O)N(C)C)ccc1-c1ccc(C(=O)NS(=O)(=O)c2ccc(NCCSc3ccccc3)c([N+](=O)[O-])c2)cc1`, for which the results for the Ki (in test [1]; on Bcl-2-like protein 1 [2]; at Bcl-2-like protein 1 [3]) were more than 10000 nM, 251 nM and more than 10000 nM, respectively.
As to `COc1cc(CCCN(C)C)ccc1-c1ccc(C(=O)NS(=O)(=O)c2ccc(NCCSc3ccccc3)c([N+](=O)[O-])c2)cc1`, the inhibition constant Ki was found to be 1230 nM in test [1], 106 nM at Bcl-2-like protein 1 [2], 5660 nM at Bcl-2-like protein 1 [4] and 730 nM at Bcl-2-like protein 1 [3].
In the case of `COc1cc(CCCN2CCOCC2)ccc1-c1ccc(C(=O)NS(=O)(=O)c2ccc(N[C@H](CCN3CCOCC3)CSc3ccccc3)c([N+](=O)[O-])c2)cc1`, the inhibition constant Ki in [1] was 165 nM; at Bcl-2-like protein 1 [2], less than 0.5 nM; at Bcl-2-like protein 1 [3], more than 10000 nM. Also, the EC50 on Bcl-2-like protein 1 [5] was 2110 nM.
In the same order, the values of `CN(C)CC[C@@H](CSc1ccccc1)Nc1ccc(S(=O)(=O)NC(=O)c2ccc(N3CCC(C)(C)CC3)cc2)cc1[N+](=O)[O-]` are 1260 nM, 252 nM, 3850 nM and 16100 nM.
Regarding `COc1cc(CCCO)ccc1-c1ccc(C(=O)NS(=O)(=O)c2ccc(NCCSc3ccccc3)c([N+](=O)[O-])c2)cc1`, the inhibitory constant (Ki) in test [1] turned out to be 721 nM; at Bcl-2-like protein 1 [2] it was 21.5 nM; on Bcl-2-like protein 1 [3] it was 2960 nM.
Taken in the same sequence, the figures for `CC(C)(C)OC(=O)N1CCN(c2ccc(C(=O)NS(=O)(=O)c3ccc(NCCSc4ccccc4)c([N+](=O)[O-])c3)cc2)CC1` were 2880 nM, 396 nM and 3350 nM.
Regarding `COc1cc(CCCN2CCOCC2)ccc1-c1ccc(C(=O)NS(=O)(=O)c2ccc(N[C@@H](CSc3ccccc3)CC(=O)N(C)C)c([N+](=O)[O-])c2)cc1`, the inhibition constant (Ki) is 121 nM in test [1], 1.7 nM at Bcl-2-like protein 1 [2] and 1000 nM on Bcl-2-like protein 1 [3]. At Bcl-2-like protein 1 [5], the EC50 was determined as 7630 nM.
Regarding `COc1cc(CCCN2CCOCC2)ccc1-c1ccc(C(=O)NS(=O)(=O)c2ccc(N[C@H](CCN(C)C)CSc3ccccc3)c([N+](=O)[O-])c2)cc1`, the Ki in [1] is 116 nM; at Bcl-2-like protein 1 [2] it was less than 0.5 nM; on Bcl-2-like protein 1 [3], 148 nM. On Bcl-2-like protein 1 [5], the half-maximal effective concentration (EC50) was determined as 2080 nM. Besides, binding at Albumin was characterised by a dissociation constant (Kd) of 94000 nM.
With `COc1cc(CCCN2CCOCC2)ccc1-c1ccc(C(=O)NS(=O)(=O)c2ccc(N[C@H](CCCCN(C)C)CSc3ccccc3)c([N+](=O)[O-])c2)cc1`, the results for the inhibition constant (Ki) (in test [1]; at Bcl-2-like protein 1 [2]; on Bcl-2-like protein 1 [3]) were 58.8 nM, less than 0.5 nM and 215 nM, respectively. In addition, on Bcl-2-like protein 1 [5], the half-maximal effective concentration (EC50) is 6000 nM.
For `CC1(C)CCN(c2ccc(C(=O)NS(=O)(=O)c3ccc(N[C@H](CCCCN)CSc4ccccc4)c([N+](=O)[O-])c3)cc2)CC1`, the Ki in test [1] came out at 231 nM; at Bcl-2-like protein 1 [2], 1 nM; on Bcl-2-like protein 1 [3] it was 256 nM. Moreover, the EC50 on Bcl-2-like protein 1 [5] is 20800 nM.
Consider `CN(C)C(=O)N1CCN(c2ccc(C(=O)NS(=O)(=O)c3ccc(NCCSc4ccccc4)c([N+](=O)[O-])c3)cc2)CC1`, for which the results for the inhibition constant Ki (in [1]; at Bcl-2-like protein 1 [2]; on Bcl-2-like protein 1 [3]) were 3540 nM, 294 nM and 869 nM, respectively.
`COc1cc(CCC(=O)N(C)C)ccc1-c1ccc(C(=O)NS(=O)(=O)c2ccc(NCCSc3ccccc3)c([N+](=O)[O-])c2)cc1`: the figures for the inhibitory constant (Ki) (in [1]; on Bcl-2-like protein 1 [2]; on Bcl-2-like protein 1 [3]) were 400 nM, 38.9 nM and 1000 nM, respectively.
`CN(C)CCC[C@H](CSc1ccccc1)Nc1ccc(S(=O)(=O)NC(=O)c2ccc(N3CCC(C)(C)CC3)cc2)cc1[N+](=O)[O-]`: the Ki amounted to 92.1 nM in test [1], 2.6 nM on Bcl-2-like protein 1 [2] and 728 nM at Bcl-2-like protein 1 [3]. The 50% effective concentration (EC50) on Bcl-2-like protein 1 [5] amounted to 14100 nM.
In the same order, the values of `CN(C)CCCC[C@H](CSc1ccccc1)Nc1ccc(S(=O)(=O)NC(=O)c2ccc(N3CCC(C)(C)CC3)cc2)cc1[N+](=O)[O-]` are 73 nM, 1.2 nM, 174 nM and 3890 nM.
As for `COc1cc(CN(C)C)ccc1-c1ccc(C(=O)NS(=O)(=O)c2ccc(NCCSc3ccccc3)c([N+](=O)[O-])c2)cc1`, the Ki in [1] is 4570 nM; at Bcl-2-like protein 1 [2], 426 nM; on Bcl-2-like protein 1 [3] it was 1000 nM.
Taken in the same sequence, the figures for `COc1cc(CCC(=O)N2CCOCC2)ccc1-c1ccc(C(=O)NS(=O)(=O)c2ccc(NCCSc3ccccc3)c([N+](=O)[O-])c2)cc1` were 366 nM, 57.9 nM and 790 nM.
Regarding `COc1cc(CCCN2CCOCC2)ccc1-c1ccc(C(=O)NS(=O)(=O)c2ccc(N[C@H](CCCN(C)C)CSc3ccccc3)c([N+](=O)[O-])c2)cc1`, the results for the inhibitory constant (Ki) (in test [1]; on Bcl-2-like protein 1 [2]; on Bcl-2-like protein 1 [3]) were 317 nM, 0.9 nM and 71 nM, respectively. Further, on Bcl-2-like protein 1 [5], the EC50 came to 8600 nM.

One may read the Ki as the dissociation constant of the complex between target and ligand, obtained from inhibition or displacement. Lower therefore signals higher affinity. What is called EC50 is the midpoint of the concentration-response curve. The term inhibition denotes how much of the control response was suppressed. Low values mean a weak effect, high ones a strong effect. As a reminder, the IC50 is the concentration needed to halve the response being measured. Broadly, the Kd is the constant that tells how readily two partners part at equilibrium. A lower Kd goes with higher affinity.
